Test results: ChEMBL document CHEMBL4118248, “Small Molecule Proprotein Convertase Subtilisin/Kexin Type 9 (PCSK9) Inhibitors: Hit to Lead Optimization of Systemic Agents” (J Med Chem, 2018)
The source made the active and inactive calls. No cut-off for these calls is given here.

Tests used:
80S Ribosome [1] = test: Binding affinity of [3H]PF-06446846 to human 80S ribosome
CYP2C9 = CYP2C9 (Homo sapiens, UniProt P11712); test: Inhibition of CYP2C9 (unknown origin) at 3 uM relative to control; type: ADME
Method in brief: (§1)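 Inhibition of CYP1A2, 2D6, 2C9 and 3A4 reported as IC50, or as percent inhibition at 3 µM.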

[2] = Permeability from apical to basolateral side in MDCK cells harboring MDR1; type: ADME, cell-based, Canis lupus familiaris; conditions: dog, read-out: permeability
Method in brief: (§2)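 Bidirectional permeability across MDR1-transfected MDCK monolayers, apical-to-basolateral and basolateral-to-apical; Papp reported in 10^-6 cm/s.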

Rattus norvegicus [3] = test: Toxicity in Crl:CD(SD) rat assessed as discolored/mottled liver at 50 mg/kg/day, po daily via gavage for 14 days measured on day 15 post last dose; type: organism-based; conditions: in vivo, 336 h
Method in brief: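 Male rats, 5 per group, given vehicle or compound at 50 mg/kg/day by oral gavage for 14 days. Mortality, clinical signs and hematology monitored throughout. Necropsy on day 15 with microscopy of bone marrow, ileum, duodenum, jejunum and liver. Toxicokinetics at 1, 3, 6 and 24 h post-dose on day 14.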

[4] = Total Cmax in Crl:CD(SD) rat at 50 mg/kg/day, po daily via gavage for 14 days measured on day 14 post last dose up to 24 hrs; type: ADME, organism-based; parameters: dose 50 mg/kg/day, route oral; conditions: in vivo
CYP2D6 = CYP2D6 (Homo sapiens, UniProt P10635); test: Inhibition of CYP2D6 (unknown origin) at 3 uM relative to control; type: ADME
Method in brief: as §1

[5] = Apparent permeability in RRCK cells; type: ADME, cell-based, Canis lupus familiaris, MDCKII-LE; conditions: dog, MDCK
Method in brief: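 Passive permeability measured in RRCK cells, a modified Madin-Darby canine kidney line; Papp reported in 10^-6 cm/s.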

Rattus norvegicus [6] = test: Toxicity in Crl:CD(SD) rat assessed as mortality at >= 150 mg/kg/day, po daily via gavage for 14 days measured on day 15 post last dose; type: organism-based; conditions: in vivo, 336 h
80S Ribosome [7] = test: Binding affinity to 80S ribosome in human HuH7 cells assessed as inhibition of PCSK9 mRNA translation after overnight incubation by ELISA; type: cell-based; conditions: huh-7
Method in brief: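 Huh7 cells kept in high-glucose DMEM, 10% BSA-free FBS, 2 mM L-glutamine, pen/strep at 37 °C, 5% CO2. Plated 7,500/well with compound or vehicle and incubated overnight (16-20 h). Secreted PCSK9 in the medium read by AlphaLISA: two antibodies to different mature-PCSK9 epitopes, biotinylated antibody 3 nM final, acceptor beads 10 µg/mL, 0.5 h rt; streptavidin donor beads 40 µg/mL, 1 h rt.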

Ribosome [8] = test: Binding affinity to 80S ribosome in rat IEC-6 cells assessed as induction of changes in Cox15 nascent chain expression at 4 uM by ribosome profiling method; type: cell-based
Method in brief: (§3)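 Rat IEC-6 cells exposed 1 h to 4 µM compound or vehicle, followed by ribosome profiling. Cumulative read fractions along annotated protein regions compared with vehicle. RPKM taken from reads 3' of the Dmax position when the Dmax Z-score is >2.0, otherwise 3' of codon 50.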

[9] = Total plasma concentration in Crl:CD(SD) rat at 50 mg/kg/day, po daily via gavage for 14 days measured on day 14 post last dose up to 24 hrs; type: ADME, organism-based; conditions: in vivo
Rattus norvegicus [10] = test: Toxicity in Crl:CD(SD) rat at 50 mg/kg/day, po daily via gavage for 14 days measured on day 15 post last dose; type: organism-based; conditions: in vivo, 336 h
Method in brief: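 Male rats, 5 per group, given vehicle or test compound at 50 mg/kg by daily oral gavage for 14 days. Mortality, clinical signs and hematology were monitored throughout. Toxicokinetics were sampled at 1, 3, 6 and 24 h post-dose on day 14. Necropsy was on day 15, with microscopic evaluation of bone marrow, ileum, duodenum, jejunum and liver.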

IEC-6 = test: Cytotoxicity against rat IEC-6 cells assessed as reduction in cell viability after 3 days by CellTiter-Glo assay; type: cell-based; conditions: IEC-6, 72 h
Method in brief: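 Rat intestinal epithelial IEC-6 cells; viability read by CellTiter-Glo ATP luminescence.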

[11] = Lipophilicity, log D of the compound by shake flask method; type: physicochemical; conditions: octanol/water
Method in brief: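 LogD measured by the shake-flask method.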

Rattus norvegicus [12] = test: Toxicity in Crl:CD(SD) rat assessed as mortality at 500 mg/kg/day, po daily via gavage for 14 days; type: organism-based; conditions: in vivo, 336 h
Method in brief: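 Rats dosed orally at 50, 150 and 500 mg/kg/day for 14 days; crypt epithelium of duodenum/jejunum examined histologically and mortality recorded.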

80S Ribosome [13] = test: Binding affinity to 80S ribosome in human HuH7 cells harboring pCMV-truncated human PCSK9 (1 to 152 residues)-proLuc assessed as inhibition of PCSK9 mRNA translation after overnight incubation by luciferase reporter gene assay; type: cell-based; conditions: huh-7
Method in brief: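 Huh7 cells stably carry human PCSK9 prodomain (aa 1-152) fused to firefly luciferase (aa 2-550) in pcDNA3.1, kept under 900 µg/mL Geneticin. Plated 10,000/well in phenol red-free DMEM/10% FBS and left 4 h, then compound added (top final 20 µM, 0.5% DMSO). Incubated overnight at 37 °C, luminescence read with SteadyGlo.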

[14] = Permeability from basolateral to apical side in MDCK cells harboring MDR1; type: ADME, cell-based, Canis lupus familiaris; conditions: dog, read-out: permeability
Method in brief: as §2

[15] = Fraction unbound in rat plasma; type: ADME, cell-free
Method in brief: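 Unbound fraction measured in rat plasma.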

Bone marrow cell = test: Cytotoxicity against rat bone marrow cells assessed as reduction in cell viability after 72 hrs by CellTiter-Glo assay; type: cell-based
[16] = Intrinsic clearance in rat liver microsomes; type: ADME, microsome; conditions: read-out: CLH
Rattus norvegicus [17] = test: Toxicity in Crl:CD(SD) rat assessed as single cell necrosis in crypt cells in ileum at 50 mg/kg/day, po daily via gavage for 14 days measured on day 15 post last dose; type: organism-based; conditions: in vivo, 336 h
Rattus norvegicus [18] = test: Toxicity in Crl:CD(SD) rat at 50 mg/kg/day, po daily via gavage for 14 days; type: organism-based; conditions: in vivo, 336 h
Ribosome [19] = test: Binding affinity to 80S ribosome in rat IEC-6 cells assessed as induction of changes in Ndc80 nascent chain expression at 4 uM by ribosome profiling method; type: cell-based
Method in brief: as §3

CYP1A2 = molecular target: T1, CYP1A2 (Homo sapiens, UniProt P05177); test: Inhibition of CYP1A2 (unknown origin) at 3 uM relative to control; type: ADME
T1 sequence (P05177 whole entry): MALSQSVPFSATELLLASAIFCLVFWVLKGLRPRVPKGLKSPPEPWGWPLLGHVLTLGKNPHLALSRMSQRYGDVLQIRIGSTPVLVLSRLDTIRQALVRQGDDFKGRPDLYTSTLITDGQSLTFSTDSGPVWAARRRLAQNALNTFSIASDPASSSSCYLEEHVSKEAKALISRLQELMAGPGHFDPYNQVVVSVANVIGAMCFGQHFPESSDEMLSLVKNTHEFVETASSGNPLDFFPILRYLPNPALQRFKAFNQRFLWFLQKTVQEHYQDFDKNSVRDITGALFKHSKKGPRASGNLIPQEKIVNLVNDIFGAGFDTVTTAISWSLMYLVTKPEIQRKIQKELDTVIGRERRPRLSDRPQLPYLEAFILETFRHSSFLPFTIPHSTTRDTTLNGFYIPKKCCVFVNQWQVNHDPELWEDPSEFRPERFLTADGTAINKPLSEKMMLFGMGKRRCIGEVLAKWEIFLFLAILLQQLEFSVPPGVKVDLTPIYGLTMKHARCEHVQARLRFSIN
Method in brief: as §1

[20] = molecular target: T2, Voltage-gated inwardly rectifying potassium channel KCNH2 (Homo sapiens, UniProt Q12809); test: Inhibition of human ERG by patch clamp method
CYP3A4 = CYP3A4 (Homo sapiens, UniProt P08684); test: Inhibition of CYP3A4 (unknown origin) at 3 uM relative to control; type: ADME
Method in brief: as §1

[21] = Intrinsic clearance in human liver microsomes; type: ADME, microsome; conditions: read-out: CLH
[22] = molecular target: T2, Voltage-gated inwardly rectifying potassium channel KCNH2; test: Inhibition of dofetilide binding to human ERG by fluorescence polarization assay
Mus musculus = test: Inhibition of PCSK9 secretion in plasma of humanized PCSK9 C57BL6J mouse assessed as free plasma concentration required to show effect at 30 to 100 mg/kg, po via gavage measured up to 24 hrs by ELISA; type: functional
Method in brief: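 Humanized PCSK9 mice given a single oral dose of 30 or 100 mg/kg, with vehicle group. Plasma PCSK9 followed over 0-24 h and normalized to t = 0. Free effective concentration derived from the whole time course with an indirect-effect PK/PD model.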

[23] = Cytotoxicity against human CD34-positive hematopoietic progenitor cells assessed as reduction in cell viability after 72 hrs by CellTiter-Glo assay; type: cell-based
[24] = Selectivity index, ratio of IC50 for cytotoxicity against rat bone marrow cells to IC50 for 80S ribosome in human HuH7 cells harboring pCMV-truncated human PCSK9 (1 to 152 residues)-proLuc; type: toxicity, cell-based; conditions: read-out: Ratio IC50

T2 sequence (Q12809 whole entry): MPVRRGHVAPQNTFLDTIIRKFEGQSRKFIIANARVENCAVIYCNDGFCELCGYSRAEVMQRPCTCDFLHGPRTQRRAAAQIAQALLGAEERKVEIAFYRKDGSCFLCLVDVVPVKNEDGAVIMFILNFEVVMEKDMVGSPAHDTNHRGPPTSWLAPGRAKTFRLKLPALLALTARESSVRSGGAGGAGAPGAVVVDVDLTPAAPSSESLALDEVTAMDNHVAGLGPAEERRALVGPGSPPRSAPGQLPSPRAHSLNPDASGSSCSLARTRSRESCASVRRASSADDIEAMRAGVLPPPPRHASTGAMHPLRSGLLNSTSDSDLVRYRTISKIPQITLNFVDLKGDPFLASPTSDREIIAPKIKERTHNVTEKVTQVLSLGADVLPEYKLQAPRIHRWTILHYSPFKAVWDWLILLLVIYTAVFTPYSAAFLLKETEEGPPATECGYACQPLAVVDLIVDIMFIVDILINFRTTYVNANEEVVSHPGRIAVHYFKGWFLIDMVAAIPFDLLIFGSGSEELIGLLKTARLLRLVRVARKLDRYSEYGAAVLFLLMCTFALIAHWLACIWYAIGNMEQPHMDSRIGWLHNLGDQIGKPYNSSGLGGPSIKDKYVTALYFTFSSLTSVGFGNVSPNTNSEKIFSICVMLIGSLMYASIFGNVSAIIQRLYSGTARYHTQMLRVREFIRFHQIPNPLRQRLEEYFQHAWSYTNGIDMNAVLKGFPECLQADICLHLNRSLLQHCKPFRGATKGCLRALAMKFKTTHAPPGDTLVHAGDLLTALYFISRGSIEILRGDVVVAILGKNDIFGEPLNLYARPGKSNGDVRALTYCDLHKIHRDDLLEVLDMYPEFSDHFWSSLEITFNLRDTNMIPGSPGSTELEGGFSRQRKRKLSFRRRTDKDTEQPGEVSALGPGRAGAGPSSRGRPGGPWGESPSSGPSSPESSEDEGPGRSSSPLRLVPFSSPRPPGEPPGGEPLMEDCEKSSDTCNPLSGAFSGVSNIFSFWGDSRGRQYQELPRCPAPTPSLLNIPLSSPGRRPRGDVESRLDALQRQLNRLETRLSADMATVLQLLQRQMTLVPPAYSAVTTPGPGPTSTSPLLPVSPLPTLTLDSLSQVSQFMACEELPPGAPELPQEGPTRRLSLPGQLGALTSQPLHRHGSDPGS
CYP2D6, sequence (P10635 whole entry): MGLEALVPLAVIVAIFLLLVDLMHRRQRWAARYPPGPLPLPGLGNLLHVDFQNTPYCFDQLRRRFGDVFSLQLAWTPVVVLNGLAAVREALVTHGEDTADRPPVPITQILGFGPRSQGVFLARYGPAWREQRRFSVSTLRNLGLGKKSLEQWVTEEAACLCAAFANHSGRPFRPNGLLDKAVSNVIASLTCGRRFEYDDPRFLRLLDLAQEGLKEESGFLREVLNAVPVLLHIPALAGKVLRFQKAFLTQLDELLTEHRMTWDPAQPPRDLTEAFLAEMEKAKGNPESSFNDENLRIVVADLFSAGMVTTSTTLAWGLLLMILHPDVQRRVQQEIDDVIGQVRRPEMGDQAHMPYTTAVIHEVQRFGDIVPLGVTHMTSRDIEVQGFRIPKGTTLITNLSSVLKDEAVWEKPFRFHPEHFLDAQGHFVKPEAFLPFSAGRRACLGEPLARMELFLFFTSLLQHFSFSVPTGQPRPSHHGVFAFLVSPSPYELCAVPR
CYP3A4, sequence (P08684 whole entry): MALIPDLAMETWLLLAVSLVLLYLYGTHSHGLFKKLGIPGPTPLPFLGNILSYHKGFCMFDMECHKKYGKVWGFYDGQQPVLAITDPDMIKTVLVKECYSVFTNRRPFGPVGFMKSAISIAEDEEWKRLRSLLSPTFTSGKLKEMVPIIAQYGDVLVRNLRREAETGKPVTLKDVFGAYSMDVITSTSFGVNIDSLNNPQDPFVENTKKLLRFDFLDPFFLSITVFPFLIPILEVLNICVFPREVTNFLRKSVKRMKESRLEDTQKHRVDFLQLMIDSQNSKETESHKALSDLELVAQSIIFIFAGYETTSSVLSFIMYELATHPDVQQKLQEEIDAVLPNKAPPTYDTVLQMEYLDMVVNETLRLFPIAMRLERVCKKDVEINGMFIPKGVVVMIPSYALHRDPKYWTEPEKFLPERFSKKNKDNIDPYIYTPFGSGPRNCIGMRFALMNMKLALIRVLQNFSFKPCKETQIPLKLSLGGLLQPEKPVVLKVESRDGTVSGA
CYP2C9, sequence (P11712 whole entry): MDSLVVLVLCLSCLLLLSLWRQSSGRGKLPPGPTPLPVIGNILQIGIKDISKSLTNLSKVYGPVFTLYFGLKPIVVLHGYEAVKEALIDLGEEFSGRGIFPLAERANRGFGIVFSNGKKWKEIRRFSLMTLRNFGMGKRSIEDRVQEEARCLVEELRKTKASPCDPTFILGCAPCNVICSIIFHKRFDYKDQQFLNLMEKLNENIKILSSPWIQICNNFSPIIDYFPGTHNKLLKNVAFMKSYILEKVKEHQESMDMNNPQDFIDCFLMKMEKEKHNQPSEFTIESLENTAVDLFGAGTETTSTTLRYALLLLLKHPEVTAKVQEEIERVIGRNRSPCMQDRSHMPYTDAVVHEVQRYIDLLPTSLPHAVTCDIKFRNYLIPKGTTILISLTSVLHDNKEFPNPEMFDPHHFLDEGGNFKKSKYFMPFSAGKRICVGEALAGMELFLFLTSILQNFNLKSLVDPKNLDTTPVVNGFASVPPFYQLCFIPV

Cc1cnc2c(c1)nnn2-c1ccc(C(=O)N(c2ncccc2Cl)[C@@H]2CCCNC2)nc1
Ki (80S Ribosome [1]): 63 µM | inhibition at 3 µM (CYP2C9): < 13% | Papp A→B [2]: 1.3 ×10⁻⁶ cm/s | Activity (Rattus norvegicus [3]): Toxic | Cmax [4]: 9660 ng/mL | inhibition at 3 µM (CYP2D6): < 13% | Papp [5]: 6.2 ×10⁻⁶ cm/s | Activity (Rattus norvegicus [6]): Toxic | IC50 (80S Ribosome [7]): 1.37 µM | Activity (Ribosome [8]): Active | concentration [9]: 15.9 µM | Activity (Rattus norvegicus [10]): Non-Toxic | IC50 (IEC-6): > 20 µM | logD [11]: 0.7 | Activity (Rattus norvegicus [12]): Toxic | IC50 (80S Ribosome [13]): 0.85 µM | Papp B→A [14]: 19.9 ×10⁻⁶ cm/s | fraction unbound [15]: 0.24 | IC50 (Bone marrow cell): 20 to 65 µM | microsomal CLint [16]: 15.1 µL/min/mg | Activity (Rattus norvegicus [17]): Non-Toxic | NOAEL (Rattus norvegicus [18]): 4.231 µM | Activity (Ribosome [19]): Active | inhibition at 3 µM (CYP1A2): < 13% | IC50 [20]: 3.6 µM | inhibition at 3 µM (CYP3A4): < 13% | microsomal CLint [21]: 9.3 µL/min/mg | Ki [22]: 5.9 µM | Cp(f) (Mus musculus): 175 nM | IC50 [23]: > 20 µM | selectivity ratio [24]: > 30
